Assay results taken from ChEMBL document CHEMBL1165916, “Interactions of 1-methyl-3-phenylpyrrolidine and 3-methyl-1-phenyl-3-azabicyclo[3.1.0]hexane with monoamine oxidase B” (Bioorg Med Chem, 2010).
Values belong to the compound of their own block, whether it stands above or below them. Active and inactive are the calls of the source. No cut-off for these calls is given here.

Tests used:
[1] = species on record: Papio hamadryas; assay: Activity at baboon liver mitochondrial MAO-B assessed as H2O2 production at 250 uM after 15 mins
Summary of the method: (§1)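 Baboon liver mitochondria (0.15 mg protein/mL) incubated with substrate and chromogenic solution at 37 °C in 100 mM sodium phosphate, pH 7.4. Reactions stopped at 2.5–20 min with (R)-deprenyl on ice and centrifuged. H2O2 read by peroxidase-coupled spectrophotometric assay against an 11–88 µM calibration. Triplicate, means ± SEM.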

[2] = species on record: Papio hamadryas; assay: Activity at baboon liver mitochondrial MAO-B assessed as H2O2 production at 250 uM after 20 mins; summary of the method: as §1
[3] = species on record: Papio hamadryas; assay: Activity at baboon liver mitochondrial MAO-B assessed as H2O2 production at 500 uM after 20 mins; summary of the method: as §1
[4] = test system: Mus musculus; assay: Neurotoxicity in C57BL/6 mouse assessed as depletion of dopamine level in striatum at 238 umol/kg, ip after 7 days by HPLC-ECD analysis relative to control; type: toxicity, organism-based; conditions: in vivo, 168 h
Summary of the method: (§2)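 Saline controls run alongside. Mice killed by cervical dislocation 7 days later. Striatal dopamine measured by HPLC-ECD, means ± SEM.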

[5] = species on record: Papio hamadryas; assay: Activity at baboon liver mitochondrial MAO-B assessed as H2O2 production at Vmax concentration after 15 mins
[6] = species on record: Papio hamadryas; assay: Ratio of Vmax to Km for baboon liver mitochondrial MAO-B assessed per mg of protein after 15 mins
Summary of the method: (§3)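 Incubation time was set within the linear range for each substrate. Stopped with (R)-deprenyl on ice; peroxidase-coupled spectrophotometric read-out. Rates in nmol/min-mg protein, fitted to Michaelis–Menten. Triplicate or duplicate.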

[7] = species on record: Papio hamadryas; assay: Activity at baboon liver mitochondrial MAO-B assessed as initial rate of H2O2 production after 15 mins assessed per mg of mitochondrial protein; summary of the method: as §3
[8] = species on record: Papio hamadryas; assay: Activity at baboon liver mitochondrial MAO-B assessed as initial rate of H2O2 production after 15 mins; summary of the method: as §3
[9] = species on record: Papio hamadryas; assay: Activity at baboon liver mitochondrial MAO-B assessed as H2O2 production at 250 uM after 15 mins pretreated with MAOB inhibitor (R)-deprenyl
[10] = species on record: Papio hamadryas; assay: Activity at baboon liver mitochondrial MAO-B assessed as H2O2 production at 500 uM after 6 to 15 mins pretreated with (R)-deprenyl
Summary of the method: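 Mitochondria (0.3 mg protein/mL) were preincubated with (R)-deprenyl at 37 °C in 100 mM sodium phosphate, pH 7.4. They were then added to 500 µM substrate to give 0.15 mg protein/mL, with chromogenic solution, at 37 °C. Reactions were stopped with (R)-deprenyl, and H2O2 was measured by peroxidase-coupled spectrophotometry. Values were compared with fully active controls preincubated without inactivator.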

[11] = species on record: Papio hamadryas; assay: Ratio of Vmax to Km for baboon liver mitochondrial MAO-B assessed per mg of protein after 6 mins
Summary of the method: (§4)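 Baboon liver mitochondria stored at −70 °C and diluted with phosphate buffer containing 50% glycerol. MAO-B at 0.15 mg protein/mL in 100 mM sodium phosphate, pH 7.4, 37 °C, with eight substrate concentrations spanning two orders of magnitude. Incubation lasted 6 or 8 min (linear period). Stopped with (R)-deprenyl on ice, then centrifuged. H2O2 measured by peroxidase-coupled spectrophotometry against an 11–88 µM calibration. Duplicates; Michaelis–Menten fit gave Km, Vmax (nmol/min-mg), Vmax/Km.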

[12] = species on record: Papio hamadryas; assay: Activity at baboon liver mitochondrial MAO-B assessed as initial rate of H2O2 production after 6 mins; summary of the method: as §4
[13] = species on record: Papio hamadryas; assay: Activity at baboon liver mitochondrial MAO-B assessed as initial rate of H2O2 production after 6 mins assessed per mg of mitochondrial protein; summary of the method: as §4
[14] = species on record: Papio hamadryas; assay: Activity at baboon liver mitochondrial MAO-B assessed as H2O2 production at 500 uM after 20 mins pretreated with MAOB inhibitor (R)-deprenyl
[15] = species on record: Papio hamadryas; assay: Activity at baboon liver mitochondrial MAO-B assessed as H2O2 production at Vmax concentration after 20 mins
[16] = species on record: Papio hamadryas; assay: Activity at baboon liver mitochondrial MAO-B assessed as initial rate of H2O2 production after 20 mins; summary of the method: as §3
[17] = species on record: Papio hamadryas; assay: Activity at baboon liver mitochondrial MAO-B assessed as initial rate of H2O2 production after 20 mins assessed per mg of mitochondrial protein; summary of the method: as §3
[18] = species on record: Papio hamadryas; assay: Ratio of Vmax to Km for baboon liver mitochondrial MAO-B assessed per mg of protein after 20 mins; summary of the method: as §3
[19] = species on record: Papio hamadryas; assay: Ratio of Vmax to Km for baboon liver mitochondrial MAO-B assessed per mg of protein after 10 mins; summary of the method: as §3
[20] = species on record: Papio hamadryas; assay: Activity at baboon liver mitochondrial MAO-B assessed as initial rate of H2O2 production after 10 mins; summary of the method: as §3
[21] = species on record: Papio hamadryas; assay: Activity at baboon liver mitochondrial MAO-B assessed as initial rate of H2O2 production after 10 mins assessed per mg of mitochondrial protein; summary of the method: as §3
[22] = species on record: Papio hamadryas; assay: Activity at baboon liver mitochondrial MAO-B assessed as H2O2 production at 250 uM after 6 to 15 mins pretreated with (R)-deprenyl
[23] = species on record: Papio hamadryas; assay: Activity at baboon liver mitochondrial MAO-B assessed as initial rate of H2O2 production after 8 mins; summary of the method: as §4
[24] = species on record: Papio hamadryas; assay: Ratio of Vmax to Km for baboon liver mitochondrial MAO-B assessed per mg of protein after 8 mins; summary of the method: as §4
[25] = species on record: Papio hamadryas; assay: Activity at baboon liver mitochondrial MAO-B assessed as initial rate of H2O2 production after 8 mins assessed per mg of mitochondrial protein; summary of the method: as §4
[26] = species on record: Papio hamadryas; assay: Activity at baboon liver mitochondrial MAO-B assessed as initial rate of H2O2 production after 12.5 mins assessed per mg of mitochondrial protein
Summary of the method: (§5)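 Baboon liver mitochondrial fraction (0.15 mg protein/mL; protein by Bradford) was incubated with substrate in 100 mM sodium phosphate, pH 7.4, at 37 °C for 12.5 min. (R)-Deprenyl (5 mM stock) was added and the samples were placed on ice, then centrifuged. H2O2 was read by peroxidase-coupled spectrophotometry against an 11–88 µM calibration. Initial rates were taken at eight substrate levels, in duplicate. Km and Vmax came from a Michaelis–Menten fit, with rates as nmol H2O2/min-mg protein.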

[27] = test system: Mus musculus; assay: Neurotoxicity in C57BL/6 mouse assessed as depletion of dopamine level in striatum at 167 umol/kg, ip after 7 days by HPLC-ECD analysis relative to control; type: toxicity, organism-based; conditions: in vivo, 168 h; summary of the method: as §2
[28] = species on record: Papio hamadryas; assay: Activity at baboon liver mitochondrial MAO-B assessed as initial rate of H2O2 production after 12.5 mins; summary of the method: as §5
[29] = species on record: Papio hamadryas; assay: Ratio of Vmax to Km for baboon liver mitochondrial MAO-B assessed per mg of protein after 12.5 mins; summary of the method: as §5

SMILES: CN1CC2CC2(c2ccccc2)C1.O=C(O)C(=O)O (racemic)
- Activity [1]: 27.3 µM
- Activity [2]: Active
- Activity [3]: Active
- Activity [4]: 111%
- Activity [5]: 6%
- Vmax/Km [6]: 0.11 min⁻¹
- Vmax [7]: 16.9 nmol/min
- Km [8]: 148 µM
- Activity [9]: 1.79 µM

- Activity [10]: 5%
- Vmax/Km [11]: 0.85 min⁻¹
- Km [12]: 58.9 µM
- Vmax [13]: 50 nmol/min/mg
SMILES: NCCC(=O)c1ccccc1N

SMILES: CN1CCC(c2ccccc2)C1.O=C(O)C(=O)O (racemic)
- Activity [2]: Active
- Activity [14]: 1.92 µM
- Activity [15]: 6%
- Km [16]: 234 µM
- Activity [4]: 99%
- Vmax [17]: 8.37 nmol/min
- Vmax/Km [18]: 0.04 min⁻¹

SMILES: CN1CC=C(c2ccccc2)C1
- Vmax/Km [19]: 0.28 min⁻¹
- Km [20]: 100 µM
- Vmax [21]: 27.9 nmol/min

SMILES: CN1CCC(c2ccccc2)CC1
- Vmax [7]: inactive

SMILES: CN1CC=C(c2cccn2C)CC1
- Vmax/Km [19]: 0.51 min⁻¹
- Km [20]: 43.4 µM
- Vmax [21]: 22.2 nmol/min
- Activity [22]: 5%

- Activity [10]: 5%
- Km [23]: 249 µM
- Vmax/Km [24]: 0.17 min⁻¹
- Vmax [25]: 42.4 nmol/min/mg
SMILES: NCc1ccccc1

SMILES: CN1CC=C(c2ccccc2)CC1.Cl
- Vmax [26]: 11.7 nmol/min
- Activity [10]: 5%
- Activity [27]: 27%
- Km [28]: 81.8 µM
- Vmax/Km [29]: 0.14 min⁻¹
